Only some compounds are listed: those with a hit (about 4.2% of all), similar ones and a draw of the others.
UPR XBP1 act = activators of adaptive arm of unfolded protein response (XBP1); CHO-XBP1 luciferase reporter, IRE1-XBP1 UPR activation, luminescence; percent of tunicamycin response, DMSO as zero; activation, % at 20 µM; 0.33% of 330,000 active;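 active means versus positive control, 20 µM dose yields 30% or more activation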
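Test system: CHO-XBP1 luciferase reporter cells | Buffer or medium: Serum-containing F12 medium, 10% FBS | Schedule: 6 h compound exposure at 37 °C, 5% CO2 | Detection: Steady-Glo luciferase glow luminescence, 10 min after reagent addition | Read-out basis: Activation, % of tunicamycin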
TMEM16A inh = blocks the mouse calcium-activated chloride channel TMEM16A; normalized B-score (activity score, 25-100; higher = stronger inhibition) at 10 µM; Q8BHY3; 1.2% of 310,000 active; HEK293 TMEM16A/YFP iodide influx fluorescence, ionomycin;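 active means ratio plate-corrected score three or more library SD toward inhibition, starting fluorescence score within five deviations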;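 further: score derived from kinetic fluorescence span divided by baseline fluorescence per well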
Hep lipid drop = hepatic lipid droplet formation modulation. inhibition, % at 6.5 µM. AML12 mouse hepatocytes, oleate lipid droplets, BODIPY imaging. AID 1656. 0.4% of 240,000 active;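 active means lipid droplet intensity inhibited by at least 50%, with more than 500 cells counted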
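Test system: AML12 hepatocytes (mouse); reagent: oleate loading, 100 µM; dosing: one dose, 6.5 µM compound; incubation: overnight exposure; signal: fluorescence imaging, 20x objective, two fields per well; read-out basis: % inhibition of corrected integrated BODIPY droplet signal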
TMEM16A act = activates or potentiates the mouse TMEM16A chloride channel. Q8BHY3. HEK293 TMEM16A/YFP-H148Q/I152L, iodide quench fluorescence; active compounds read low. B-score at 10 µM. 0.3% of 340,000 active. AID 623877;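 active means fluorescence-ratio B-score plate-corrected deviation score at least 3 library SD below zero, with starting fluorescence score within 5 deviations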;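 further: channel opened by trigger with iodide after compound preincubation; score built on the fluorescence ratio of max minus min over baseline; more negative score means more quench and so TMEM16A activation or potentiation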
CHOP UPR activ = apoptotic UPR (CHOP) activation; CHO-CHOP luciferase reporter, luminescence; percent of tunicamycin response over DMSO baseline; activation, % at 10 µM; 0.34% of 330,000 active;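 active means at 10 µM dose, activation of 40% or more, normalized to positive control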
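assay system = CHO CHOP reporter cells | amount = 500 CHO-CHOP cells per well | buffer or medium = F12 with 10% FBS | incubation = 16-18 h cell attachment, then 6 h compound exposure, 37 °C | detection = luminescence read with Steady-Glo | read-out = percent activation relative to tunicamycin control | controls = tunicamycin high control, DMSO low control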
CHOP inhibitor = CHOP inhibition in unfolded protein response. CHO-K1 CHOP-promoter luciferase, tunicamycin-induced, 15-18 h. inhibition, % at 10 µM. 3.8% of 220,000 active;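 active means compounds that reduced the stress-induced luciferase reporter signal by more than about 70% of percent inhibition, limit read from the data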
TMEM16A reconf = reconfirmed blocker of mouse TMEM16A calcium-activated chloride channel; shares compounds with TMEM16A inh; HEK293 TMEM16A/YFP-H148Q, iodide quench fluorescence; ionomycin added to raise cell calcium; inhibition, % at 10 µM; 39% of 2,300 active; AID 652189;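 active means mean duplicate percent inhibition, scaled so buffer wells are 0 and the reference blocker 100, over three buffer SD above buffer mean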
HEK293 Ca mobil = calcium mobilization counter-screen hit for TMEM16A inhibitor series | AID 652231 | calcium response (% of ionomycin), % at 10 µM | shares compounds with TMEM16A inh | TMEM16A/YFP HEK293, Fluo4 calcium mobilization | 2% of 2,300 active;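 active means duplicate-averaged calcium signal over 20% of the ionomycin maximum, relative to buffer baseline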;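 further: each well's signal is peak minus trough fluorescence divided by its pre-addition baseline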
YFP-HEK293 quench = parental YFP-HEK293 iodide quench counter-screen activity. shares compounds with TMEM16A inh. ionomycin. YFP ratio F(max-min)/F0 at 10 µM. 2,300 tested, under 10 active. AID 652233;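 active means yellow fluorescent protein signal ratio exceeding the buffer control mean by over 5 SD of those controls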;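 further: ratio is mean of duplicate wells from kinetic YFP trace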
ClC-1 rat inh = selectivity of TMEM16A inhibitors: inhibition of rat ClC-1 chloride channel; shares compounds with TMEM16A inh; CHO ClC-1-YFP, iodide influx fluorescence quench; iodide control reads 0, buffer control 100; ratio percent, % at 10 µM; 2,300 tested, under 10 active; AID 652236;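 active means duplicate-mean ratio percent above the mean of iodide-only control wells, which defines zero, plus 5 of their SD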;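 further: higher percent means stronger block of ClC-1 iodide influx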
A number is an active result; 0 = inactive; - = no result shown.

SMILES	UPR XBP1 act	TMEM16A inh	Hep lipid drop	TMEM16A act	CHOP UPR activ	CHOP inhibitor	TMEM16A reconf	HEK293 Ca mobil	YFP-HEK293 quench	ClC-1 rat inh
Cc1c(C(C)(C)C)s/c(=N/S(=O)(=O)c2ccccc2)n1C	0	100	0	0	0	-	0	0	0	0
Cc1cc(C)n(CCc2nc(-c3ccc(F)cc3)cs2)n1	0	0	0	0	0	0	-	-	-	-
CCOC(=O)c1ccc(S(=O)(=O)Nc2cc(C(=O)O)ccc2Cl)cc1	0	0	0	0	0	0	-	-	-	-
CCCOc1ccc(CN(CCC#N)C(=S)NC(=O)c2ccccc2)cc1	0	0	0	0	0	0	-	-	-	-
Cc1ccc(S(=O)(=O)N(C)c2ccc3ccccc3c2)cc1	0	100	0	0	0	0	0	0	0	0
O=C(Cn1ncc(Cl)c(Cl)c1=O)Nc1ccc2c(c1)OCO2	0	-	-	0	0	-	-	-	-	-
COc1ccc(CCNC(=O)/C=C\c2ccccc2)cc1OC	0	0	0	0	0	0	-	-	-	-
O=C(c1ccncc1)c1ccc(N2CCN(C3CC(=O)N(Cc4ccccc4)C3=O)CC2)cc1 (stereo not given)	0	100	0	0	0	0	25%	0	0	0
COc1ccccc1N1CCN(C(=O)c2cc3n(n2)C(C(F)(F)F)CC(c2ccco2)N3)CC1 (stereo not given)	0	0	-	0	0	0	-	-	-	-
O=C(COc1ccc2ccc(=O)oc2c1)Nc1cccc(S(=O)(=O)N2CCCCC2)c1	0	-	-	0	0	-	-	-	-	-
Cc1ccc(C2C(C#N)=C(N)Oc3cc4c(cc32)OCO4)cc1 (stereo not given)	0	0	0	0	0	0	-	-	-	-
CC(C)Oc1ncnc2c1[nH]c1ccccc12	0	25	0	0	0	0	0	0	0	0
O=C(COC(=O)CC(c1ccccc1)c1ccccc1)Nc1cccc(F)c1	0	0	0	0	0	0	-	-	-	-
Cc1ccc(NC(=O)COC(=O)C2CC2)c(Br)c1	0	0	0	0	0	0	-	-	-	-
Oc1ccc(-c2csc(-c3cccnc3)n2)c(O)c1	0	0	0	0	0	0	-	-	-	-
COC(=O)c1c(C)[nH]c(C)c1-c1ccc(C)cc1	0	0	0	0	0	0	-	-	-	-
Cc1ccc(NC(=O)CSC2=C(C#N)C(c3ccco3)CC(=O)N2)cc1 (stereo not given)	0	25	0	0	0	0	0	0	0	0
CN1CCN(C(CNS(=O)(=O)c2ccc([N+](=O)[O-])cc2)c2ccc(F)cc2)CC1 (stereo not given)	0	0	-	0	0	-	-	-	-	-
COc1ccc(OCc2cc(C(=O)NC(C)Cn3cncn3)no2)c(Cl)c1 (stereo not given)	0	0	0	0	0	-	-	-	-	-
COc1ccc(CCNC(=O)N2c3ccccc3Sc3ccccc32)cc1	0	100	-	0	0	-	53%	0	0	0
Cc1nc2ccccc2n1CC(O)COCC1CC=CCC1 (stereo not given)	0	100	0	0	0	0	0	0	0	0
CCOC(=O)COc1ccc(Br)cc1/C=C1\SC(N)=NC1=O	0	0	0	0	0	-	-	-	-	-
O=C(Nc1ccc(S(=O)(=O)Nc2ccc(F)cc2)cc1)c1ccc(CN2CCOCC2)cc1	0	25	0	0	0	0	39.0%	0	0	0
CC1CCN(C(=O)c2[nH]cnc2C(=O)N[C@@H](CCCCNC(=O)OC(C)(C)C)C(=O)OC(C)(C)C)CC1	0	100	0	0	0	0	0	0	0	0
Cc1nc(NCCN2CCOCC2)c2oc3ccccc3c2n1	0	0	-	0	0	0	-	-	-	-
SMILES	UPR XBP1 act	TMEM16A inh	Hep lipid drop	TMEM16A act	CHOP UPR activ	CHOP inhibitor	TMEM16A reconf	HEK293 Ca mobil	YFP-HEK293 quench	ClC-1 rat inh
N#C/C(=N\Nc1cccc(Cl)c1)C(=O)c1ccccc1	0	100	-	0	0	0	26.5%	0	0	0
Cc1nn(-c2ccc(NC(=O)c3ccncc3)cc2)c(C)c1Cl	0	25	0	0	0	-	18.0%	0	0	0
CC(SC1CCCC1)C(=O)Nc1ccnn1C(C)C (stereo not given)	0	0	-	0	0	0	0	0	0	0
Cc1cccc(N/C(N)=N/c2nc(C(F)(F)F)cc(=O)[nH]2)c1C	0	0	0	0	0	0	-	-	-	-
O=C(OCc1ccccc1Cl)c1ccccc1C(=O)c1ccccc1	0	100	-	0	0	0	0	0	0	0
COc1ccccc1OCC(=O)NNc1c2ccccc2nc2ccccc12	0	25	0	0	0	0	17%	0	0	0
Cc1occc1C(=O)Nc1ccc(Br)cc1F	0	100	0	0	0	0	0	0	0	0
CS(=O)(=O)NCCCCNc1ccc(C(F)(F)F)cc1[N+](=O)[O-]	0	0	0	0	0	0	-	-	-	-
Cc1ccc(OCCn2c(=S)[nH]c3ccccc32)c(C(C)C)c1	0	25	0	0	0	-	0	0	0	0
CC1CCCC(C)N1C(=O)COc1ccc([N+](=O)[O-])cc1Cl (stereo not given)	0	0	0	0	0	0	-	-	-	-
COc1ccc2cc3cc(C(=O)Nc4ccc5c(c4)OCO5)oc3nc2c1	0	100	-	0	0	0	0	0	0	0
COc1ccc2c(c1)CC/C(=C\Nc1ccc3c(c1)OCO3)C2=O	0	25	0	0	0	0	0	0	0	0
CCOC(=O)N1CCN(C(=O)C2CCCN(Cc3nc(-c4ccc(Cl)cc4)oc3C)C2)CC1 (stereo not given)	0	25	-	0	0	-	0	0	0	0
O=S(=O)(Nc1nc2ccccc2nc1Cl)c1ccc2ccccc2c1	0	100	0	0	0	0	28.5%	0	0	0
Cc1ccc(S(=O)(=O)Nc2ccc3c(c2)ncn3C(C)(C)C)cc1	0	0	-	0	0	0	-	-	-	-
CCOC(=O)c1c(NC(=O)COC(=O)C2CC2C)sc(C)c1C (stereo not given)	0	25	0	0	0	70	0	0	0	0
COCCCNC(=S)N1CCN(c2nc(-c3ccccc3)cs2)CC1	0	25	0	0	0	-	0	0	0	0
CC(C)c1ccc(NC(=O)c2csnn2)cc1	0	0	0	0	0	0	-	-	-	-
